The source made the active and inactive calls. No cut-off for these calls is given here.
Key:
[1] = molecular target: T1, Glycogen synthase kinase-3 beta (Homo sapiens, UniProt P49841); assay: Inhibition of human GSK3beta in presence of ATP by ADP-glo luminescent assay
Method in brief: (§1)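 Human kinases tested over roughly 0.0003–10 μM by ADP-Glo luminescence with 10 μM ATP, in duplicate. IC50 is taken from dose-response curves.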
Target sequence in this assay (P49841 whole entry): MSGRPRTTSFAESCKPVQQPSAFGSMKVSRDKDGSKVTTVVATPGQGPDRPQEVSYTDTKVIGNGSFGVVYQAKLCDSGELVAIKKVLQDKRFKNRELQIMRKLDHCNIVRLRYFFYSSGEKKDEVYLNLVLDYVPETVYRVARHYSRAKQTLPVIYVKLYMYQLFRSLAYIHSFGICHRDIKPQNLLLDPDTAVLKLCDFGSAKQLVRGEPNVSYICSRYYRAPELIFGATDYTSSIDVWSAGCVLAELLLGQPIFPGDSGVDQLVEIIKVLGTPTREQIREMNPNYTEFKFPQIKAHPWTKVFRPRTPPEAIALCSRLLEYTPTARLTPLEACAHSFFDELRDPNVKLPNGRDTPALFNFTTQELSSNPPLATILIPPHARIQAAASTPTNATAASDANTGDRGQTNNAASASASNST

K562 [2] = assay: Cell cycle arrest in human K562 cells assessed as increase in accumulation at G2/M phase after 24 hrs by propidium iodide staining-based flow cytometric analysis; type: functional; settings: dose 25-100 nM
K562 [3] = assay: Cell cycle arrest in human K562 cells assessed as accumulation at G0/G1 phase at 25 nM after 24 hrs by propidium iodide staining-based flow cytometric analysis (reference value: 21.4 %); type: functional
K562 [4] = assay: Cell cycle arrest in human K562 cells assessed as accumulation at G0/G1 phase at 100 nM after 24 hrs by propidium iodide staining-based flow cytometric analysis (reference value: 21.4 %); type: functional
[5] = molecular target: Cyclin-dependent kinase 5/CDK5 activator 1 (Homo sapiens, UniProt Q00535); assay: Inhibition of human CDK5/p25 in presence of ATP by ADP-glo luminescent assay; type: protein-complex assay; method in brief: as §1
[6] = molecular target: T1, Glycogen synthase kinase-3 beta; assay: Inhibition of human GSK3beta assessed as residual activity at 1 uM in presence of ATP by ADP-glo luminescent assay relative to control
Method in brief: (§2)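 Human kinases assayed by ADP-Glo luminescence with 10 μM ATP, compound at 10 or 1 μM. Activity is expressed as % of maximal activity relative to a DMSO control, mean n = 2.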
Target sequence in this assay (P49841 whole entry, looked up): as the sequence (P49841 whole entry) above

Leishmania major = assay: Inhibition of Leishmania major CK1 assessed as residual activity at 10 uM in presence of ATP by ADP-glo luminescent assay relative to control
[7] = molecular target: T1, Glycogen synthase kinase-3 beta; assay: Potency index, ratio of flavopiridol IC50 to test compound IC50 for human GSK3beta in presence of ATP by ADP-glo luminescent assay
Target sequence in this assay (P49841 whole entry, looked up): as the sequence (P49841 whole entry) above

Sus scrofa [8] = organism: Sus scrofa; assay: Inhibition of porcine GSK3alpha/beta assessed as residual activity at 1 uM in presence of ATP by ADP-glo luminescent assay relative to control
Method in brief: (§3)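 Porcine brain GSK3α/β, native and affinity-purified. Assayed by ADP-Glo luminescence with 10 μM ATP and 0.010 μg/μl GS-1 peptide substrate. Buffer A: 10 mM MgCl2, 1 mM EGTA, 1 mM DTT, 25 mM Tris-HCl pH 7.5, 50 μg/ml heparin. Compound tested at 10 or 1 μM. Result is % of maximal activity versus DMSO control, mean of n = 2.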

K562 [9] = assay: Cell cycle arrest in human K562 cells assessed as accumulation at G2/M phase at 50 nM after 24 hrs by propidium iodide staining-based flow cytometric analysis (reference value: 12.9 %); type: functional
[10] = Inhibition of human CDK10/cyclin M by ADP-Glo assay
NCI-N87 = assay: Antiproliferative activity against human NCI-N87 cells assessed as reduction in cell viability incubated for 72 hrs by CellTiter-Blue fluorescence assay; settings: NCI-N87, 72 h
K562 [11] = assay: Antiproliferative activity against human K562 cells assessed as reduction in cell viability incubated for 72 hrs by CellTiter-Blue resazurin fluorescence assay; settings: K562, 72 h
Plasmodium falciparum [12] = assay: Inhibition of Plasmodium falciparum GSK3 assessed as residual activity at 1 uM in presence of ATP by ADP-glo luminescent assay relative to control
Method in brief: (§4)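 Recombinant P. falciparum GSK3, bacterially expressed, in buffer A (10 mM MgCl2, 1 mM EGTA, 1 mM DTT, 25 mM Tris-HCl pH 7.5, 50 μg/ml heparin). Substrate 0.010 μg/μl GS-1 peptide, 10 μM ATP, ADP-Glo luminescence. Compound at 10 or 1 μM; % residual activity vs DMSO control, mean n = 2.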

Sus scrofa [13] = organism: Sus scrofa; assay: Inhibition of porcine GSK3alpha/beta assessed as residual activity at 10 uM in presence of ATP by ADP-glo luminescent assay relative to control; method in brief: as §3
[14] = molecular target: T2, CDK9/cyclin T1 (Homo sapiens) (UniProt O60563+P50750); assay: Inhibition of human CDK9/cyclin T assessed as residual activity at 1 uM in presence of ATP by ADP-glo luminescent assay relative to control; type: protein-complex assay; method in brief: as §2
[15] = molecular target: T2, CDK9/cyclin T1 (Homo sapiens); assay: Inhibition of human CDK9/cyclin T assessed as residual activity at 10 uM in presence of ATP by ADP-glo luminescent assay relative to control; type: protein-complex assay; method in brief: as §2
HCT-116 [16] = assay: Cell cycle arrest in human HCT-116 cells assessed as accumulation at S phase at 200 nM after 24 hrs by propidium iodide staining-based flow cytometric analysis (reference value: 47.6 %); type: functional
CDK2/Cyclin A2 = CDK2/Cyclin A2 (Homo sapiens, UniProt P24941); assay: Inhibition of human CDK2/cyclin A in presence of ATP by ADP-glo luminescent assay; type: protein-complex assay; method in brief: as §1
K562 [17] = assay: Cell cycle arrest in human K562 cells assessed as accumulation at G2/M phase at 25 nM after 24 hrs by propidium iodide staining-based flow cytometric analysis (reference value: 12.9 %); type: functional
CDK9/cyclin T1 = CDK9/cyclin T1 (Homo sapiens, UniProt P50750); assay: Inhibition of human CDK9/cyclin T in presence of ATP by ADP-glo luminescent assay; type: protein-complex assay; method in brief: as §1
HCT-116 [18] = assay: Cell cycle arrest in human HCT-116 cells assessed as accumulation at G0/G1 phase at 500 nM after 24 hrs by propidium iodide staining-based flow cytometric analysis (reference value: 20.9 %); type: functional
Plasmodium falciparum [19] = assay: Inhibition of Plasmodium falciparum GSK3 assessed as residual activity at 10 uM in presence of ATP by ADP-glo luminescent assay relative to control; method in brief: as §4
HCT-116 [20] = assay: Cell cycle arrest in human HCT-116 cells assessed as accumulation at G0/G1 phase at 100 nM after 24 hrs by propidium iodide staining-based flow cytometric analysis (reference value: 20.9 %); type: functional
HCT-116 [21] = assay: Cell cycle arrest in human HCT-116 cells assessed as increase in accumulation at G0/G1 phase after 24 hrs by propidium iodide staining-based flow cytometric analysis; type: functional; settings: dose 100-500 nM
HCT-116 [22] = assay: Cell cycle arrest in human HCT-116 cells assessed as accumulation at G2/M phase at 100 nM after 24 hrs by propidium iodide staining-based flow cytometric analysis (reference value: 31.5 %); type: functional
[23] = molecular target: T1, Glycogen synthase kinase-3 beta; assay: Inhibition of human GSK3beta assessed as residual activity at 10 uM in presence of ATP by ADP-glo luminescent assay relative to control; method in brief: as §2
Target sequence in this assay (P49841 whole entry, looked up): as the sequence (P49841 whole entry) above

[24] = molecular target: T1, Glycogen synthase kinase-3 beta; assay: ATP competitive inhibition of human GSK3beta at 500 nM in presence of ATP by ADP-glo luminescent assay
Method in brief: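 HsGSK3β activity by ADP-Glo luminescence with 500 nM inhibitor, or without it, across ATP 3.125 to 100 μM. Residual activity is given as % of a DMSO control, mean (n = 3) ± SD.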
Target sequence in this assay (P49841 whole entry, looked up): as the sequence (P49841 whole entry) above

SK-BR-3 = assay: Antiproliferative activity against human SK-BR-3 cells assessed as reduction in cell viability incubated for 72 hrs by CellTiter-Blue fluorescence assay; settings: SK-BR-3, 72 h

Sequence of CDK9/cyclin T1 (O60563 whole entry): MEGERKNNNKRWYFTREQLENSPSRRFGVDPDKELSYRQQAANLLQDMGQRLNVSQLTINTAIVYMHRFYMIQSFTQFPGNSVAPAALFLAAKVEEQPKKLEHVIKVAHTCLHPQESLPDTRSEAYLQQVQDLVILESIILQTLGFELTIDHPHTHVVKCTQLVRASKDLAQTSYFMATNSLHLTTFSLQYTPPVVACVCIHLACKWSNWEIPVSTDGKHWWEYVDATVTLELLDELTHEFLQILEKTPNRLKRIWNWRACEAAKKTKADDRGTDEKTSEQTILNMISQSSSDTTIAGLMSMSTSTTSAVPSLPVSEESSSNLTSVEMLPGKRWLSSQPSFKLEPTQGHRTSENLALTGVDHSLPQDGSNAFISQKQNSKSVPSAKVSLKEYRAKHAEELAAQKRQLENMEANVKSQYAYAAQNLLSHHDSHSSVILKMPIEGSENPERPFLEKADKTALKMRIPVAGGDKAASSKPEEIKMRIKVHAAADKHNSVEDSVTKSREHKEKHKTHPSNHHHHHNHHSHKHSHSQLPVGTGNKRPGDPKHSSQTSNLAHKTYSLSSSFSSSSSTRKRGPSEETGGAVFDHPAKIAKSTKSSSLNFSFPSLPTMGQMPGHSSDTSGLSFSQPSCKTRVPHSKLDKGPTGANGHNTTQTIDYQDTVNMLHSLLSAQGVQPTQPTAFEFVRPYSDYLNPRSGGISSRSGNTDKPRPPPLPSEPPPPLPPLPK
Sequence of CDK9/cyclin T1 (P50750 whole entry): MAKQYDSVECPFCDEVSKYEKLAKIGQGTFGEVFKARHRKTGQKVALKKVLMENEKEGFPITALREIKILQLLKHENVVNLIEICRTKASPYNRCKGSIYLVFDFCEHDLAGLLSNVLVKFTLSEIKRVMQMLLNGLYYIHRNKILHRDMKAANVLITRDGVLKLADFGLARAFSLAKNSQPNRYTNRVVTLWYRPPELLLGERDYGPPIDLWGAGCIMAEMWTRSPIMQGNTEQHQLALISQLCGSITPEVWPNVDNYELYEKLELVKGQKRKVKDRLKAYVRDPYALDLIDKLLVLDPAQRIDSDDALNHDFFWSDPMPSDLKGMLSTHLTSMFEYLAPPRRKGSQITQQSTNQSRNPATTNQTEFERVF
Sequence of Cyclin-dependent kinase 5/CDK5 activator 1 (Q00535 whole entry): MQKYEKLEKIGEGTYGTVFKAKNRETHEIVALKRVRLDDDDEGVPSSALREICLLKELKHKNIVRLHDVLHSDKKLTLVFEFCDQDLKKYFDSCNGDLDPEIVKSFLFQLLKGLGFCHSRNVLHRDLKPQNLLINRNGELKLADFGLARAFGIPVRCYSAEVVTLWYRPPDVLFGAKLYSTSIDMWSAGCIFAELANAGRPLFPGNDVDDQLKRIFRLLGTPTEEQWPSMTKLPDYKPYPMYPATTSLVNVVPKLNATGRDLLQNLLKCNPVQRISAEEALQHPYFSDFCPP
Sequence of Cyclin-dependent kinase 5/CDK5 activator 1 (Q15078 whole entry, further chain): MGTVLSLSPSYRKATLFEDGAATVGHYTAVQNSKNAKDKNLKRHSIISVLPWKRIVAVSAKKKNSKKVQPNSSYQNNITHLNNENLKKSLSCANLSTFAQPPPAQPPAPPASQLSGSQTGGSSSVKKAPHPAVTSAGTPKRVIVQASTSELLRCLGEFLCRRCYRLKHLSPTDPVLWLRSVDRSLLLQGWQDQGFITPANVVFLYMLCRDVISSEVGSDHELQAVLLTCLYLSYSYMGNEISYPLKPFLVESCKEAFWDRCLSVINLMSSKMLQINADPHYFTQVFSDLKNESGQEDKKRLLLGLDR

IC50 [1]: 59 nM
IC50 [5]: 1090 nM
Activity [6]: 12%
Activity (Leishmania major): 38%
Ratio IC50 [7]: 20
Activity (Sus scrofa [8]): 31%
IC50 [10]: 149 nM
IC50 (K562 [11]): 50.8 nM
Activity (Plasmodium falciparum [12]): 80%
Activity (Sus scrofa [13]): 10%
Activity [14]: 1%
Activity [15]: -2%
IC50 (CDK2/Cyclin A2): 1730 nM
IC50 (CDK9/cyclin T1): 64 nM
Activity (Plasmodium falciparum [19]): 46%
Activity [23]: 2%
inhibition [24]: Active
IC50 (SK-BR-3): 53.7 nM
Structure (SMILES): CN1CC=C(c2c(O)cc(O)c3c(=O)cc(-c4ccc(Sc5nc6ccccc6n5C)cc4Cl)oc23)CC1
Activity (K562 [2]): Dose-dependent effect
Activity (K562 [3]): 20.7%
Activity (K562 [4]): 50.3%
Activity (K562 [9]): 22.7%
IC50 (NCI-N87): 49 nM
Activity (HCT-116 [16]): 43.1%
Activity (K562 [17]): 10.7%
Activity (HCT-116 [18]): 34.8%
Activity (HCT-116 [20]): 20.6%
Activity (HCT-116 [21]): Dose-dependent effect
Activity (HCT-116 [22]): 30.7%

From ChEMBL document CHEMBL4765319, “Identification of a new series of flavopiridol-like structures as kinase inhibitors with high cytotoxic potency” (Eur J Med Chem, 2020)
